LANA-H2A inh: blocks KSHV LANA binding to histone H2A/H2B. Q9QR71. cell-free LANA-H2A/H2B peptide, fluorescence polarization. inhibition, % (test concentration not listed). 320,000 compounds, 0.6% hits. AID 2629; in the data active = inhibition mostly above about 10%, no sharp cut-off; inactive = mostly below about 6.7%
Pemphigus Ab inh: human desmoglein-3 autoantibody binding inhibition; P32926; DSG3-coupled beads, scFv-anti-DSG3-GFP binding, flow cytometry; hits give low values; binding (percent of control), % at 10 µM; 310,000 compounds, 0.48% hits;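 active = binding more than 3 SD below its plate's average and above zero; inconclusive = below that plate limit but binding exactly zero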;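 also: hits lower antibody fragment binding to DSG3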
T cell HTS: T cell immune modulation candidate; 2C CD8+ T cell-vesicle binding, flow cytometry; hits give low values; response (vesicle binding), % at 7 µM; 330,000 compounds, 0.068% hits;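 active = response, share of CD8 T cells binding vesicles, and their 90th percentile fluorescence all below set limits, cut at about 80% in these data, passing the limit was not always enough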;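 also: values below 100% mean blocked vesicle binding to the CD8+ T cells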
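Also added: QL9-peptide-loaded Drosophila micro-vesicles bearing Ld, ICAM-1 and B7-1; Test system: purified 2C TCR transgenic mouse naive CD8+ T cells; Measured by: cytometric PE anti-B7-1 and Alexa647 anti-CD8 signals after 1% paraformaldehyde fixation; Timing: binding step 1.5 h, 37 °C, antibody labelling 20 min, ice.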
JMJD2C inh: inhibitors of human GASC-1 (JMJD2C) demethylase; AID 2099; GST-JMJD2C(1-420) H3K9me3 demethylation, DELFIA europium; inhibition, % at 2.35 µM; Q9H3R0; 330,000 compounds, 0.069% hits;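 active = more than half of a compound's replicate wells show inhibition beyond 50%, single wells judged on their own value; inconclusive = some, but no more than half, of replicates pass 50% inhibition; inactive = no replicate passes 50% inhibition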;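 also: signal counts dimethyl H3K9 product captured on neutravidin plate; 0% = median of DMSO wells and 100% = 0.3 times that DMSO median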
Arrestin-AP2 inh: blocks beta-arrestin peptide binding to AP2 adaptin; 340,000 compounds, 0.31% hits; inhibition, % at 10 µM; FITC-arrestin peptide / GST-AP2 beads, flow cytometry; AP2 beta2 appendage carries R879A mutation;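 active = inhibition above a set limit, near 3 SD of compounds lacking own fluorescence, cut at about 54% in these data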;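 also: plate controls were DMSO wells for no effect and 5 µM unlabelled arrestin peptide for full effect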
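System: GST-tagged AP2 beta2-adaptin appendage (R879A) on 4 µm glutathione beads / Reagent: FITC-arrestin peptide, 50 nM / Detection: HyperCyt-sampled flow cytometry, FL1 channel, ex 488/em 535 nm / Timing: 12 min plus 1 h, RT / Buffer or medium: PBS plus Tween 20 (0.05%) and BSA (0.1%)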
HDAC3 inh: human HDAC3 inhibition | O15379 | recombinant HDAC3, fluorogenic peptide/trypsin coupled, fluorescence | inhibition, % at 8.3 µM | 320,000 compounds, 0.15% hits; in the data active = inhibition above about 26%, passing the limit was not always enough; inconclusive = no clear call, values can overlap the other calls
Target sequence (O15379 whole entry, looked up): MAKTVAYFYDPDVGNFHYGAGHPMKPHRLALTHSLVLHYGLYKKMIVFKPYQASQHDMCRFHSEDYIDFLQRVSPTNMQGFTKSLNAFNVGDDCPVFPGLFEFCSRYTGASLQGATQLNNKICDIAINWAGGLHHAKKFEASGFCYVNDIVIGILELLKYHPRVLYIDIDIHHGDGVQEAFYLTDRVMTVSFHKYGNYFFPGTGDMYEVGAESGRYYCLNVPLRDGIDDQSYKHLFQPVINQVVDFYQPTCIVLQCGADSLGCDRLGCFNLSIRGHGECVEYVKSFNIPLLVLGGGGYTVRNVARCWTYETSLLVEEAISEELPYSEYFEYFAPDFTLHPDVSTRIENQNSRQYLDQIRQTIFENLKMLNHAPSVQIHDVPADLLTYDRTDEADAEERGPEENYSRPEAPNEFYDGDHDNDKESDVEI
Starred values were filed as active, the others as inactive; i = inactive; ? = inconclusive; nt = no result shown. The list is not random: actives were taken first. Their share in the collection is about 1.6%.

SMILES	LANA-H2A inh	Pemphigus Ab inh	T cell HTS	JMJD2C inh	Arrestin-AP2 inh	HDAC3 inh
O=C(c1ccc2c(c1)OCO2)n1nnc2ccccc21	nt	nt	nt	-6.6	nt	nt
Cc1cccc(C)c1OCCNC(=O)c1ccc2ccccc2n1	2.3	-7.3*	719.0	2.3	1.9	3.2
COc1ccc2nc(NC(=O)c3sc4nc(C)cc(C)c4c3N)sc2c1	-13.8	73.8*	344.1	-7.0	-14.4	-1.6
On1c(-c2ccccc2)nc2ncccc21	-0.4	72.8*	i	-3.5	13.9	0.1
CC(C)NC(=O)c1cc2c(-c3ccc(Cl)cc3)nn(C)c2s1	0.2	72.9*	401.3	-2.3	36.6	-2.1
O=C(CCCN1C(=O)/C(=C/c2ccccc2Cl)SC1=S)NNC(=O)c1cccnc1	1.1	102.0	327.1	3.4	27.5	7.5
CCn1c(=O)c(C(=O)NCCc2ccc(Cl)cc2)c(O)c2ccccc21	10.1	120.7	561.1	60.2*	17.1	3.0
COc1cccc(NC(=O)COC(=O)c2ccccc2C(=O)N(C)c2ccccc2)c1	-2.6	103.2	289.9	-6.6	-11.2	-1.3
Cc1ccc(N(CC(=O)Nc2cc(Cl)ccc2Oc2ccccc2)S(C)(=O)=O)cc1C	-3.9	nt	126.8	0.8	-6.7	26.7*
CC(=O)Nc1cccc(Cl)c1C(=O)O	-0.5	105.0	463.2	-5.0	-7.8	3.5
Cc1sc(NC(=O)C2=COCCO2)nc1-c1ccc(Cl)cc1	-5.9	102.2	771.2	-4.9	-6.7	3.5
O=Cc1coc2c(ccc3ccccc32)c1=O	-1.9	nt	519.6	-17.9	nt	-0.7
FC(F)(F)c1cc(C(F)(F)F)c2ccc(Oc3ccccc3)nc2n1	-9.1	101.5	563.8	4.6	4.7	6.8
COc1ccccc1C(=O)CC(=O)c1ccccc1	16.8*	101.7	239.4	-8.0	15.9	3.0
COc1ccccc1NC(=O)C(=O)N/N=C(\C)CC(=O)Nc1ccccn1	24.2*	102.5	161.5	2.0	9.2	-3.7
Cc1ccc(-c2nc(NC(=O)CSc3cc(C)c4ccccc4n3)ns2)cc1	-3.5	-0.3*	145.4	-0.2	-0.7	1.8
NC(CSC1(c2ccc(F)cc2)c2ccccc2-c2ccccc21)C(=O)O (stereo not drawn)	nt	95.4	nt	nt	nt	nt
CCc1cccc(C)c1NC(=O)CN1C(=O)NC(CCc2ccccc2)C1=O (stereo not drawn)	2.5	126.0	135.9	1.1	-7.0	9.3
CC(C)(C)c1[nH]nc2c1C(c1ccc(OC(=O)c3ccco3)cc1)C(C#N)=C(N)O2 (stereo not drawn)	6.4	98.0	250.5	-5.7	-4.0	54.2*
CCS(=O)(=O)c1nc(S(=O)(=O)c2ccc(C)cc2)c(N2CCC(O)CC2)s1	-0.1	97.8	155.9	-2.9	32.7	4.2
CN(C)C(=S)NC(=O)C(c1ccccc1)c1ccccc1	-1.7	-11.9*	506.3	3.7	24.3	-1.5
COCCNC(=O)c1cc2c(-c3ccc(Cl)cc3)nn(C)c2s1	-1.9	106.2	286.3	9.5	-0.3	-20.7
O=C(NC(=S)Nc1ccc2c(c1)OCCO2)c1ccccc1F	12.9*	nt	236.2	7.1	-0.2	1.1
NC(=O)c1cc([N+](=O)[O-])ccc1NCc1ccc(C(=O)O)cc1	0.7	100.5	365.1	-3.2	2.5	2.0
COC(=O)C(/C=N/OCc1ccc([N+](=O)[O-])cc1)NC(=O)c1cccc(Cl)c1 (stereo not drawn)	1.9	90.5	397.4	-6.6	1.1	44.3*
SMILES	LANA-H2A inh	Pemphigus Ab inh	T cell HTS	JMJD2C inh	Arrestin-AP2 inh	HDAC3 inh
COc1ccc(CCN2CC(C(=O)NCc3nc4ccccc4n3C)CCC2=O)cc1 (stereo not drawn)	1.7	nt	308.8	13.6	-0.3	-2.0
COc1ccc(O)c(/C=N/n2c(-c3ccco3)csc2=Nc2cccnc2)c1	2.2	1.2*	489.2	3.8	37.7	0.4
NC(CSC(c1ccccc1)(c1ccccc1)c1ccc2c(c1)OCO2)C(=O)O (stereo not drawn)	nt	92.5*	nt	nt	nt	nt
CC1CCN(c2ccc3c(c2)S(=O)(=O)c2cccc(C(=O)NCc4cccc(F)c4)c2C3=O)CC1	1.1	128.7	523.2	-4.7	7.4	5.2
CC(C)C1COC(c2cccn2Cc2ccccc2Cl)=N1 (stereo not drawn)	19.6*	91.1	275.9	-5.7	6.1	-2.8
O=C(NC(=S)Nc1ccc(NC(=O)c2cccs2)cc1)c1cc2ccccc2o1	-1.0	69.5*	295.8	4.1	-7.5	3.4
O=C(NNC(=O)c1ccccc1F)C1=NN(c2ccccc2)C(=O)CC1	0.5	nt	306.6	0.4	-6.5	1.0
CCOC(=O)C(C)C(C)=O (stereo not drawn)	14.7*	102.2	914.4	10.0	9.4	0.3
Cn1c(SCC(=O)Nc2ccc(C(N)=O)cc2)nnc1-c1cccs1	15.5*	125.2	327.0	-0.8	-1.8	1.1
CN(/N=C\c1ccc(O)c(O)c1)c1nc(-c2ccccc2)cc(-c2ccccc2)n1	-8.0	54.1*	240.4	-7.2	nt	-4.5
O=C(c1cc2ccccc2o1)N1CCN(c2ccccc2Cl)CC1	3.8	101.8	137.2	2.6	33.0	4.2
O=C(Nc1nc(-c2cccnc2)cs1)c1cccc([N+](=O)[O-])c1	2.4	99.5	215.9	9.1	38.7	-1.2
CC(=O)Nc1ccc(NC(=S)NC(=O)c2ccc(-c3ccccc3)cc2)cc1	-2.2	70.9*	285.4	-8.9	15.8	-19.6
O=C(Nc1ccc2c(c1)oc1ccccc12)c1cccnc1	0.2	nt	84.0	4.5	-5.3	-3.6
CC12CCC(=O)N1C(C(=O)Nc1ccc(Cl)c(Cl)c1)CS2 (stereo not drawn)	-4.1	97.8	140.0	0.7	-4.3	3.5
CC(C(=O)N1CCCCC1)N(C)CC(=O)Nc1cccc(F)c1 (stereo not drawn)	30.3*	nt	402.1	nt	nt	2.5
CCCCN(C(=O)CC1CCCCC1)c1c(N)n(CC(C)C)c(=O)[nH]c1=O	71.1*	96.0	854.4	-3.1	-31.9	4.0
O=C(CNC(=O)C(c1ccccc1)c1ccccc1)N/N=C\c1cccc(O)c1	93.6*	100.0	155.5	3.9	-9.4	-9.0
CCOc1ccc(NC(=O)CN(C)C(=O)c2cc(C)nc3ccccc23)cc1OCC	-4.7	nt	276.4	-0.2	21.1	8.0
Cn1c(=O)c(C(=O)NCCO)c(O)c2ccccc21	9.6*	nt	352.3	3.8	-6.9	1.0

High-throughput results (PubChem)
